Converted amounts (≈) assume the structure as drawn.
Tests used:
[1] = Fraction unbound in human Plasma; assay type: ADME, cell-free
[2] = target: T1, DNA-dependent protein kinase catalytic subunit (Homo sapiens, UniProt P78527); assay: Inhibition of human DNA-PK using GST-tagged p53N66 as substrate after 1 hr by ELISA-based chemiluminiscence assay
[3] = target: T1, DNA-dependent protein kinase catalytic subunit; assay: Inhibition of DNA-PK autophosphorylation at S2056 in human HeLa cells; assay type: cell-based
[4] = target: Phosphatidylinositol 4,5-bisphosphate 3-kinase catalytic subunit gamma isoform (Homo sapiens, UniProt P48736); assay: Inhibition of PI-3K gamma (unknown origin)
HeLa [5] = assay: Antiproliferative activity against human HeLa cells assessed as cell survival ratio at 0.1 uM treated 1 hr before 2Gy ionizing radiation measured after 6 to 8 days by DMR clonogenic assay; assay type: functional
Outline: (§1)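 HeLa cells seeded in 6-well dishes, incubated overnight at 37 °C/5% CO2, pre-treated 1 h with vehicle or inhibitor (0.1 or 0.5 μM), then given 2 Gy X-ray IR and held overnight. Medium then replaced without compound and culture continued 6-8 days. Colonies Giemsa-stained and counted automatically. DMR = % survival (vehicle, 2 Gy) / % survival (compound, 2 Gy).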

[6] = target: Voltage-gated inwardly rectifying potassium channel KCNH2 (Homo sapiens, UniProt Q12809); assay: Inhibition of human ERG expressed in cisapride treated CHO cells by Ion Works assay
[7] = target: Serine/threonine-protein kinase ATR (Homo sapiens, UniProt Q13535); assay: Inhibition of ATR (unknown origin)
[8] = Aqueous solubility of the compound at pH 7.4; assay type: physicochemical; conditions: buffer
[9] = Lipophilicity, log D of the compound; assay type: physicochemical; conditions: octanol/water
[10] = target: T1, DNA-dependent protein kinase catalytic subunit; assay: Inhibition of DNA-PK (unknown origin)
[11] = target: T2, Phosphatidylinositol 4,5-bisphosphate 3-kinase catalytic subunit delta isoform (Homo sapiens, UniProt O00329); assay: Inhibition of PI-3K delta (unknown origin)
T2 sequence (O00329 whole entry): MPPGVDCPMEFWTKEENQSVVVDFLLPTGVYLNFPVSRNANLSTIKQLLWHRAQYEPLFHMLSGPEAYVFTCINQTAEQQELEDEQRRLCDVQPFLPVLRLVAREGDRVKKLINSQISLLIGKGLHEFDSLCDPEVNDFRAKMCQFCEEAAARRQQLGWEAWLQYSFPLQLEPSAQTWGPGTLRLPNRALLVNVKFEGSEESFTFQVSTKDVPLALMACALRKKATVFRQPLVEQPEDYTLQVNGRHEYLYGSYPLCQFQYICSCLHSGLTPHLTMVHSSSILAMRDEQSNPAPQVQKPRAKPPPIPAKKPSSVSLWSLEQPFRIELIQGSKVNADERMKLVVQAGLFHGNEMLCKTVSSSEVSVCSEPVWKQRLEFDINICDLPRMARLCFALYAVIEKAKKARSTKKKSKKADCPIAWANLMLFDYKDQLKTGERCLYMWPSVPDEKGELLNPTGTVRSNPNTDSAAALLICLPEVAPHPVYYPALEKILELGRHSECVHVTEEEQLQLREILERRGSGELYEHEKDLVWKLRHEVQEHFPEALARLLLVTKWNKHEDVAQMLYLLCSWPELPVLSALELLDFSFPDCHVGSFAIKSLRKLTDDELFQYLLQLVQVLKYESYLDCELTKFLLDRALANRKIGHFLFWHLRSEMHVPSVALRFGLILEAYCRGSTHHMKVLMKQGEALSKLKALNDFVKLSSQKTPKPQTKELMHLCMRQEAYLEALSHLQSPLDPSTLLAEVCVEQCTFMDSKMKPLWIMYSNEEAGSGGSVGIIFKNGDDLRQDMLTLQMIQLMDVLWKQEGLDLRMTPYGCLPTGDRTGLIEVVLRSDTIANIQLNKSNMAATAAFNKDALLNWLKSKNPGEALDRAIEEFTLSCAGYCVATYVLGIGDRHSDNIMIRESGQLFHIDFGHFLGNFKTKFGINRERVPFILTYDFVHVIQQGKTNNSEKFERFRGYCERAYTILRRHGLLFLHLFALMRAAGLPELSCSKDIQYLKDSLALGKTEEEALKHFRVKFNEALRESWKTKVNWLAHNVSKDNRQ

[12] = target: Serine/threonine-protein kinase mTOR (Homo sapiens, UniProt P42345); assay: Inhibition of mTOR (unknown origin)
HeLa [13] = assay: Antiproliferative activity against human HeLa cells assessed as cell survival ratio at 0.5 uM treated 1 hr before 2Gy ionizing radiation measured after 6 to 8 days by DMR clonogenic assay; assay type: functional; outline: as §1
[14] = target: Phosphatidylinositol 4,5-bisphosphate 3-kinase catalytic subunit beta isoform (Homo sapiens, UniProt P42338); assay: Inhibition of PI-3K beta (unknown origin)
[15] = target: Serine-protein kinase ATM (Homo sapiens, UniProt Q13315); assay: Inhibition of ATM (unknown origin)
Cytochrome P450 2D6 = Cytochrome P450 2D6 (Homo sapiens, UniProt P10635); assay: Inhibition of CYP2D6 (unknown origin); assay type: ADME
Cytochrome P450 3A4 = Cytochrome P450 3A4 (Homo sapiens, UniProt P08684); assay: Inhibition of CYP3A4 (unknown origin); assay type: ADME
Cytochrome P450 2C19 = Cytochrome P450 2C19 (Homo sapiens, UniProt P33261); assay: Inhibition of CYP2C19 (unknown origin); assay type: ADME
Cytochrome P450 2C9 = Cytochrome P450 2C9 (Homo sapiens, UniProt P11712); assay: Inhibition of CYP2C9 (unknown origin); assay type: ADME
Cytochrome P450 1A2 = target: T3, Cytochrome P450 1A2 (Homo sapiens, UniProt P05177); assay: Inhibition of CYP1A2 (unknown origin); assay type: ADME
T3 sequence (P05177 whole entry): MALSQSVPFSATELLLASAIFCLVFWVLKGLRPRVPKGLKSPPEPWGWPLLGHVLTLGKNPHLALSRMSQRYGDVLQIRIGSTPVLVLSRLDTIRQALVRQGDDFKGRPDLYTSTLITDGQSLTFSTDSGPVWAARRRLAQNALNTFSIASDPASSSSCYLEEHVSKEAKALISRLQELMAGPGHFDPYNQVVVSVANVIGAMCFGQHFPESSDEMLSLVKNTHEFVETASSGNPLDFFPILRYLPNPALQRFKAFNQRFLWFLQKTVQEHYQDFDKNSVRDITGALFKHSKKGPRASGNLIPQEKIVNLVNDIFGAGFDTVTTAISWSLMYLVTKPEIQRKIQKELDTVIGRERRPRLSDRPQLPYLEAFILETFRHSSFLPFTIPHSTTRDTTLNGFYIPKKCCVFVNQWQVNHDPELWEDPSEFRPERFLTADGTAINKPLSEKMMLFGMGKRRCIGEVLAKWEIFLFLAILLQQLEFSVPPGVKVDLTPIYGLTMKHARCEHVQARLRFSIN

[16] = target: Phosphatidylinositol 4,5-bisphosphate 3-kinase catalytic subunit alpha isoform (Homo sapiens, UniProt P42336); assay: Inhibition of PI-3K alpha (unknown origin)
[17] = target: Aurora kinase B (Homo sapiens) (UniProt Q96GD4); assay: Inhibition of Aurora kinase B (unknown origin); conditions: concentration not given here
HeLa [18] = assay: Antiproliferative activity against human HeLa cells assessed as cell viability after 6 to 8 days by DMR clonogenic assay; assay type: cell-based

T1 sequence (P78527 whole entry): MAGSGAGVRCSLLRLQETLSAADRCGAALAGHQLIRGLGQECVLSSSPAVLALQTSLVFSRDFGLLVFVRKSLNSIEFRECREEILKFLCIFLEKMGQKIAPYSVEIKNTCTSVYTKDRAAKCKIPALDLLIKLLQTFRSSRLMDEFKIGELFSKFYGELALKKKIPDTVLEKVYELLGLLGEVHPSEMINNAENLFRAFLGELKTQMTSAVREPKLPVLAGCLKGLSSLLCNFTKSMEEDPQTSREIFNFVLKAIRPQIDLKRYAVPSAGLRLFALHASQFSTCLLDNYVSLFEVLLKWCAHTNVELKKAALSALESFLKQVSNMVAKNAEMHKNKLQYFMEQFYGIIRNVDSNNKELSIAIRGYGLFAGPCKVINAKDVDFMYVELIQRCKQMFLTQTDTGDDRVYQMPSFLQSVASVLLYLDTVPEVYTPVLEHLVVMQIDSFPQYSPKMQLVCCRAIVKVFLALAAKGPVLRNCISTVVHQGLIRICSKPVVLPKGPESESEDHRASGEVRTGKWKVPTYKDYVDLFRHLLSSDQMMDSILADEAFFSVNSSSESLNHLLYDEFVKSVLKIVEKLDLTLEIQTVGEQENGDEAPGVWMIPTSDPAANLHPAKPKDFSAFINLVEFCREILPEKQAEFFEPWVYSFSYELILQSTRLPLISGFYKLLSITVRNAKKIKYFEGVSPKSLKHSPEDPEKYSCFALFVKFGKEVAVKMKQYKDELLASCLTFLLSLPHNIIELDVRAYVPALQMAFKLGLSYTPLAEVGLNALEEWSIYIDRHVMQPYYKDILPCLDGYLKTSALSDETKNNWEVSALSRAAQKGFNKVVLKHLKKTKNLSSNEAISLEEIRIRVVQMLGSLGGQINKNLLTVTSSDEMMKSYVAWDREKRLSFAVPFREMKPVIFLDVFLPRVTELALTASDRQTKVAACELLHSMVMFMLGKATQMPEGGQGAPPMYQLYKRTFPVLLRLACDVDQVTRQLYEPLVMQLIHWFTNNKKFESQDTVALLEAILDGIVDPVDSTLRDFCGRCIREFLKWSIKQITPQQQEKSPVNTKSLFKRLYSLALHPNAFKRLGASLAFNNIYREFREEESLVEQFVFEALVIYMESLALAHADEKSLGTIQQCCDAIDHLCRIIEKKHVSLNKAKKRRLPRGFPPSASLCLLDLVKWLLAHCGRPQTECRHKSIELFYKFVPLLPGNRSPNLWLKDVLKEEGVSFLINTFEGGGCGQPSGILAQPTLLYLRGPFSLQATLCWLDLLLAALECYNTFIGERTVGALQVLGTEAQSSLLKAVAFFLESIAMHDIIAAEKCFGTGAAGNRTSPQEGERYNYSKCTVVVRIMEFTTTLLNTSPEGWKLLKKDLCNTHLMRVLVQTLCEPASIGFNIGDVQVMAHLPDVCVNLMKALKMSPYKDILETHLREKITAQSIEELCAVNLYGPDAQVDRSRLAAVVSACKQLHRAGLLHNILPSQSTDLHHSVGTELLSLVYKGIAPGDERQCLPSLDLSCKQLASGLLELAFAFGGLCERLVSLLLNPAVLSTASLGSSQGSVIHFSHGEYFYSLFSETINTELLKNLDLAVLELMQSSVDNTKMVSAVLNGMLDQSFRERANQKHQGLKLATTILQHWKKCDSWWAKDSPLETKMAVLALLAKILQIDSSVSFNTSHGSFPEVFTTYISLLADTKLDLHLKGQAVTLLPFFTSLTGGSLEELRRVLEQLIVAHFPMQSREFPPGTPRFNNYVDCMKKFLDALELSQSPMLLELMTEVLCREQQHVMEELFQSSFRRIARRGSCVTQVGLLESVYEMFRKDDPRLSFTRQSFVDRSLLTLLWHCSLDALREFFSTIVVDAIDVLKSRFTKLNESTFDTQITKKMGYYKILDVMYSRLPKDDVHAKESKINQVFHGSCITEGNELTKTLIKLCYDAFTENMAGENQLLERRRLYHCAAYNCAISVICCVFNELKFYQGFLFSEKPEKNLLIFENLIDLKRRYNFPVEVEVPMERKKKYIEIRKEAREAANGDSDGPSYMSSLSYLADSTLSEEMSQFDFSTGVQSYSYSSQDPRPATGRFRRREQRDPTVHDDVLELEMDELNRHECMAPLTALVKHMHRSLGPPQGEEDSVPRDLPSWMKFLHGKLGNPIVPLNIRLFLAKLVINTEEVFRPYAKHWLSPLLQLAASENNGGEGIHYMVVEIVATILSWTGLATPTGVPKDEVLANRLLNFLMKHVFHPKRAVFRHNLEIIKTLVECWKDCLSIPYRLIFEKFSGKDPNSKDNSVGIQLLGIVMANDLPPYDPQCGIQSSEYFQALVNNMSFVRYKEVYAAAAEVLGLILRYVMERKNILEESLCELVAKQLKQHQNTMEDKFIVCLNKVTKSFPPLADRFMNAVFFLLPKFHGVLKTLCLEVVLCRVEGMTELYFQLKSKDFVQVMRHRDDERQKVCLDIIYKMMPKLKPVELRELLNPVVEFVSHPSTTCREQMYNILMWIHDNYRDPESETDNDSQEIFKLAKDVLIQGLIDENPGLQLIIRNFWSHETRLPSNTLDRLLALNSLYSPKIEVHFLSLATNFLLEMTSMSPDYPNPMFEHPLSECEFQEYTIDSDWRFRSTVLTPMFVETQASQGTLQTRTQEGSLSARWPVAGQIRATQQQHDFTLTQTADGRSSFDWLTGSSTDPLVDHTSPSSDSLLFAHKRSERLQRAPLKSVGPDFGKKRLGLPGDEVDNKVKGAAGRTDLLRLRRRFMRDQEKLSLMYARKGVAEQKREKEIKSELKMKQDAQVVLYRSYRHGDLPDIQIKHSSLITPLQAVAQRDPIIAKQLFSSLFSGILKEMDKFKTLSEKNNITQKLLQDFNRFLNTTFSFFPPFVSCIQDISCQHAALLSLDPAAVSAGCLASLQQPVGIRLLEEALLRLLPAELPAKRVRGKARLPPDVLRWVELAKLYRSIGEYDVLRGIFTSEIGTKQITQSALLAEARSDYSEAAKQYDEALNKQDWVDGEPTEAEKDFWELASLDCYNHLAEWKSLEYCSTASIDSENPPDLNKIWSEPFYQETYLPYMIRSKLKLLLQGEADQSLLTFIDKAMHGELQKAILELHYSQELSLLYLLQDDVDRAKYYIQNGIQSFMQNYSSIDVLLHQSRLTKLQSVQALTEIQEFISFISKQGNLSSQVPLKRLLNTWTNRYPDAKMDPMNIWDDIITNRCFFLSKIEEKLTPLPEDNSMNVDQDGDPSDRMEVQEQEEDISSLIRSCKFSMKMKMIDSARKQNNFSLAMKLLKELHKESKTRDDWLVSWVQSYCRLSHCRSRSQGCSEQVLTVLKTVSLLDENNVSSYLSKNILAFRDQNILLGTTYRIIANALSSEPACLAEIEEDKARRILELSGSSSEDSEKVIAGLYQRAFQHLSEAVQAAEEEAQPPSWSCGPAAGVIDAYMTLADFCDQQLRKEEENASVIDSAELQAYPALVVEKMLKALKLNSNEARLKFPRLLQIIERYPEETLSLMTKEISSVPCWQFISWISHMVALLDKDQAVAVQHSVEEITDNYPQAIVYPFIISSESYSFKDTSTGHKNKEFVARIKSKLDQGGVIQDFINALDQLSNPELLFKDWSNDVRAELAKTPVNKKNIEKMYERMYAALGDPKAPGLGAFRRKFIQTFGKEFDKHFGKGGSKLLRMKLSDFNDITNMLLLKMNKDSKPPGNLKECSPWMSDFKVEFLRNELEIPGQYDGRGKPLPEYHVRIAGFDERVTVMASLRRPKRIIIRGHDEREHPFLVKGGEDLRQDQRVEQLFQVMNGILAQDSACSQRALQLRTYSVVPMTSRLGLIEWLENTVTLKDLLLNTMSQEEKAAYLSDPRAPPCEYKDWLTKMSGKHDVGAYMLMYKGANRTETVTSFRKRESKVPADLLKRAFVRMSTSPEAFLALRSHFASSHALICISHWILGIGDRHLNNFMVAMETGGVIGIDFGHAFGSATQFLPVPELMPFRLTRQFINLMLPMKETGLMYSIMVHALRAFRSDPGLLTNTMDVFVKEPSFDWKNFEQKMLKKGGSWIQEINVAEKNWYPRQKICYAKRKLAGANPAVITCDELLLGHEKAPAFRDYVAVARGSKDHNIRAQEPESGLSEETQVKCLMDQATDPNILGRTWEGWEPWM
Cytochrome P450 3A4, sequence (P08684 whole entry): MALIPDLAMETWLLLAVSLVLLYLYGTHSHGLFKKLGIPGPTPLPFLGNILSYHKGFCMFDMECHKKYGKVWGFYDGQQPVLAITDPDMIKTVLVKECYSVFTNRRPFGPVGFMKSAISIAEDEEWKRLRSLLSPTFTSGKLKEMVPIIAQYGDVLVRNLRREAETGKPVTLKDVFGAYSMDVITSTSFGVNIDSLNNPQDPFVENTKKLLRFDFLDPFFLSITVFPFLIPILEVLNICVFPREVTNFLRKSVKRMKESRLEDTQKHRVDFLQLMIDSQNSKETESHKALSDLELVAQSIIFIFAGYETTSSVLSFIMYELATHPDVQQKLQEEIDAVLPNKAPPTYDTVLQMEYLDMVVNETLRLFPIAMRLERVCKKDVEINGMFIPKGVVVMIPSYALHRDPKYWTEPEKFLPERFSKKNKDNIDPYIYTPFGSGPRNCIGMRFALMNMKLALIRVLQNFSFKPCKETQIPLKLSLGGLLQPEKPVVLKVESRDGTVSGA
Cytochrome P450 2C9, sequence (P11712 whole entry): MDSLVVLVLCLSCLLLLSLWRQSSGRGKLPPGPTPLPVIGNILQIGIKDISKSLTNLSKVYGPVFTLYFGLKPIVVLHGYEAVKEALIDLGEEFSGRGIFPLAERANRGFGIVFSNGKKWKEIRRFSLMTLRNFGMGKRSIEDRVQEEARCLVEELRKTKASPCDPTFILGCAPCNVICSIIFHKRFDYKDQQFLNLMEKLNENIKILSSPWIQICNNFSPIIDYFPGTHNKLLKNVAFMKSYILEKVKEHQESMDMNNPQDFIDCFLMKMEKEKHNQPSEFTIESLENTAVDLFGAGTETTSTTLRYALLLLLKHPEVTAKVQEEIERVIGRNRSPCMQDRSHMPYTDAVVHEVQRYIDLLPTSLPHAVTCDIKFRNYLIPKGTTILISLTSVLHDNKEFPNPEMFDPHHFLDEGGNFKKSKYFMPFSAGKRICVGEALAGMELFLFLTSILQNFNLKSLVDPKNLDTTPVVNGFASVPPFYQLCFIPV

CC(=O)N1CCN(CCOc2ccc(-c3cccc4c(=O)cc(N5CCOCC5)oc34)c3sc4ccccc4c23)CC1
fraction unbound [1]: 0.0049 | IC50 [2]: 2 nM | EC50 [3]: 166 nM

O=c1cc(N2CCOCC2)oc2c(-c3cccc4c3sc3ccccc34)cccc12
IC50 [4]: 220 nM | Ratio (HeLa [5]): 2.2 | IC50 [6]: 14000 nM | fraction unbound [1]: 0.0004 | IC50 [7]: > 10000 nM | IC50 [2]: 42 nM | solubility [8]: < 0.2 µM | logD [9]: > 4.3 | IC50 [10]: 40 nM | IC50 [11]: 30 nM | IC50 [12]: 2400 nM | Ratio (HeLa [13]): 2.8 | IC50 [14]: 16 nM | IC50 [15]: > 10000 nM | EC50 [3]: 212 nM

O=C(CN1CCN(CCO)CC1)Nc1ccc(-c2cccc3c(=O)cc(N4CCOCC4)oc23)c2sc3ccccc3c12
Ratio (HeLa [5]): 2 | IC50 [6]: > 30000 nM | IC50 (Cytochrome P450 2D6): > 10000 nM | IC50 (Cytochrome P450 3A4): > 10000 nM | IC50 (Cytochrome P450 2C19): > 10000 nM | fraction unbound [1]: 0.098 | IC50 [2]: 5 nM | solubility [8]: 154 µM (≈ 92.2 µg/mL) | logD [9]: 2.7 | Ratio (HeLa [13]): 8.4 | IC50 (Cytochrome P450 2C9): > 10000 nM | EC50 [3]: 109 nM | IC50 (Cytochrome P450 1A2): > 10000 nM

CN1CCN(CC(=O)Nc2ccc(-c3cccc4c(=O)cc(N5CCOCC5)oc34)c3sc4ccccc4c23)CC1
Ratio (HeLa [5]): 2.4 | IC50 [6]: > 10000 nM | IC50 (Cytochrome P450 2D6): > 10000 nM | IC50 (Cytochrome P450 3A4): > 10000 nM | IC50 (Cytochrome P450 2C19): > 10000 nM | fraction unbound [1]: 0.036 | IC50 [2]: 12 nM | solubility [8]: 5 µM (≈ 2.84 µg/mL) | logD [9]: 3 | Ratio (HeLa [13]): 7.4 | IC50 (Cytochrome P450 2C9): > 10000 nM | EC50 [3]: 426 nM | IC50 (Cytochrome P450 1A2): > 10000 nM

CCN1CCCC1CNCCC(=O)Nc1ccc(-c2cccc3c(=O)cc(N4CCOCC4)oc23)c2sc3ccccc3c12 (stereo not given)
Ratio (HeLa [5]): 1.2 | IC50 [2]: 49 nM | Ratio (HeLa [13]): 1.7

NCCNCC(=O)Nc1ccc(-c2cccc3c(=O)cc(N4CCOCC4)oc23)c2sc3ccccc3c12
Ratio (HeLa [5]): 1.1 | IC50 [2]: 16 nM | Ratio (HeLa [13]): 1.5

O=C(CN(CCO)CCO)Nc1ccc(-c2cccc3c(=O)cc(N4CCOCC4)oc23)c2sc3ccccc3c12
Ratio (HeLa [5]): 1.1 | IC50 [2]: 6 nM | Ratio (HeLa [13]): 1.9

O=C(CCN1CCN(c2ccccn2)CC1)Nc1ccc(-c2cccc3c(=O)cc(N4CCOCC4)oc23)c2sc3ccccc3c12
Ratio (HeLa [5]): 1.5 | IC50 [2]: 24 nM | Ratio (HeLa [13]): 4.4

O=C(CNCCN1CCNC1=O)Nc1ccc(-c2cccc3c(=O)cc(N4CCOCC4)oc23)c2sc3ccccc3c12
Ratio (HeLa [5]): 1.2 | IC50 [2]: 7 nM | Ratio (HeLa [13]): 1.2

O=C(CN1CCCCCC1)Nc1ccc(-c2cccc3c(=O)cc(N4CCOCC4)oc23)c2sc3ccccc3c12
Ratio (HeLa [5]): 1.3 | IC50 [2]: 51 nM | Ratio (HeLa [13]): 3.9

O=C(CCNCCN1CCNC1=O)Nc1ccc(-c2cccc3c(=O)cc(N4CCOCC4)oc23)c2sc3ccccc3c12
Ratio (HeLa [5]): 1.1 | IC50 [2]: 6 nM | Ratio (HeLa [13]): 0.9

CN1CCCN(CC(=O)Nc2ccc(-c3cccc4c(=O)cc(N5CCOCC5)oc34)c3sc4ccccc4c23)CC1
Ratio (HeLa [5]): 1.7 | IC50 [2]: 55 nM | Ratio (HeLa [13]): 7.6

NCCC(=O)Nc1ccc(-c2cccc3c(=O)cc(N4CCOCC4)oc23)c2sc3ccccc3c12
Ratio (HeLa [5]): 1.1 | IC50 [2]: 8 nM | Ratio (HeLa [13]): 1.4

O=c1cc(N2CCOCC2)oc2c(-c3ccccc3)cccc12 [LY-294002]
IC50 [7]: > 10000 nM | IC50 [11]: 220 nM | IC50 [12]: 2800 nM | IC50 [15]: > 10000 nM

CC(C)N1CCN(C(=O)COc2ccc(-c3cccc4c(=O)cc(N5CCOCC5)oc34)c3sc4ccccc4c23)CC1
Ratio (HeLa [5]): 1.3 | IC50 [2]: 16 nM | Ratio (HeLa [13]): 3.1

O=C(CCN1CCCCC1)Nc1ccc(-c2cccc3c(=O)cc(N4CCOCC4)oc23)c2sc3ccccc3c12
Ratio (HeLa [5]): 1.9 | IC50 [2]: 37 nM | Ratio (HeLa [13]): 5

CCN1CCN(CC(=O)Nc2ccc(-c3cccc4c(=O)cc(N5CCOCC5)oc34)c3sc4ccccc4c23)CC1
IC50 [4]: 590 nM | IC50 (Cytochrome P450 2D6): > 10000 nM | IC50 (Cytochrome P450 3A4): > 10000 nM | IC50 (Cytochrome P450 2C19): > 10000 nM | fraction unbound [1]: 0.036 | IC50 [7]: > 10000 nM | IC50 [16]: 4 nM | solubility [8]: 161 µM (≈ 93.8 µg/mL) | logD [9]: 3.05 | inhibition [17]: 44% | IC50 [11]: < 0.1 nM | IC50 [12]: 10000 nM | IC50 [14]: 0.5 nM | IC50 (HeLa [18]): > 25000 nM | IC50 [15]: > 10000 nM | IC50 (Cytochrome P450 2C9): > 10000 nM | EC50 [3]: 136 nM | IC50 (Cytochrome P450 1A2): > 10000 nM

CN(C)CCN1CCN(CC(=O)Nc2ccc(-c3cccc4c(=O)cc(N5CCOCC5)oc34)c3sc4ccccc4c23)CC1
Ratio (HeLa [5]): 1.7 | IC50 [2]: 10 nM | Ratio (HeLa [13]): 5.9

CN(CC(N)=O)C(=O)COc1ccc(-c2cccc3c(=O)cc(N4CCOCC4)oc23)c2sc3ccccc3c12
Ratio (HeLa [5]): 0.9 | IC50 [2]: 11 nM | Ratio (HeLa [13]): 1.4

— ChEMBL document CHEMBL2417539, “1-substituted (Dibenzo[b,d]thiophen-4-yl)-2-morpholino-4H-chromen-4-ones endowed with dual DNA-PK/PI3-K inhibitory activity” (J Med Chem, 2013)
